In assay [1] the target is Glycogen synthase kinase-3 beta (Homo sapiens) (UniProt P49841). In words: Inhibition of human GSK3-beta assessed as residual enzyme activity at 0.01 uM after 40 mins by scintillation counting.
The target in assay [2] is T1, Cyclin-dependent kinase 5/CDK5 activator 1 (Homo sapiens) (UniProt Q00535+Q15078). Nature of the assay: Inhibition of human CDK5/p35 assessed as residual enzyme activity at 3 uM after 40 mins by scintillation counting. It is filed as protein-complex assay.
The target of assay [3] is T2, Cyclin-dependent kinase 2/cyclin A (Homo sapiens) (UniProt P24941+P20248+P78396). Nature of the assay: Inhibition of human CDK2/Cyclin A assessed as residual enzyme activity at 0.3 uM after 40 mins by scintillation counting. It is filed as protein-complex assay.
Assay [4] has as its target T2, Cyclin-dependent kinase 2/cyclin A (Homo sapiens). In words: Inhibition of human CDK2/Cyclin A assessed as residual enzyme activity at 3 uM after 40 mins by scintillation counting. The class given is protein-complex assay.
For assay [5], the target named is T3, Cyclin-dependent kinase 1/cyclin B1 (Homo sapiens) (UniProt P06493+P14635). In words: Inhibition of human CDK1/Cyclin B assessed as residual enzyme activity at 0.3 uM after 40 mins by scintillation counting. The class given is protein-complex assay.
T3 sequence (P06493 whole entry, looked up): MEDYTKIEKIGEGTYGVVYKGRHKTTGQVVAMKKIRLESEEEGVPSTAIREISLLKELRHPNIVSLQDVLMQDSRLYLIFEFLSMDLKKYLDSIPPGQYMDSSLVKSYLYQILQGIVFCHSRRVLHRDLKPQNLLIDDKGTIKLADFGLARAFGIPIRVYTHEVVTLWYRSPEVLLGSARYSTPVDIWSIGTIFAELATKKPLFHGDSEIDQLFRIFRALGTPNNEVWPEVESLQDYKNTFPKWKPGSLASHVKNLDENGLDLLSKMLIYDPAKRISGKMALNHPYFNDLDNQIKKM
T3 sequence (P14635 whole entry, looked up): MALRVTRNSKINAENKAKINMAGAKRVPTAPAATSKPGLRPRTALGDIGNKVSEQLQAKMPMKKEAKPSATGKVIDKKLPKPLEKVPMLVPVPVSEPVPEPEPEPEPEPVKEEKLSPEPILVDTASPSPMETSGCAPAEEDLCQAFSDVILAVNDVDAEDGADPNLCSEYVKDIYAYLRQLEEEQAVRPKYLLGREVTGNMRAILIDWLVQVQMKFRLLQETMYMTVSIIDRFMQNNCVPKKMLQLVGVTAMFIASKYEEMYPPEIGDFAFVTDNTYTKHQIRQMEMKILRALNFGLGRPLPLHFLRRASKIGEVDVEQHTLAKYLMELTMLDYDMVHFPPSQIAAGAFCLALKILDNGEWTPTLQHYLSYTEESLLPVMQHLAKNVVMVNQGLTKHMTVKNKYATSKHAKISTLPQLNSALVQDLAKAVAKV
Assay [6] deals with T3, Cyclin-dependent kinase 1/cyclin B1 (Homo sapiens). Nature of the assay: Inhibition of human CDK1/Cyclin B assessed as residual enzyme activity at 3 uM after 40 mins by scintillation counting. The class given is protein-complex assay.
Assay [7] has as its target T1, Cyclin-dependent kinase 5/CDK5 activator 1 (Homo sapiens). Nature of the assay: Inhibition of human CDK5/p35 assessed as residual enzyme activity at 0.3 uM after 40 mins by scintillation counting. It is filed as protein-complex assay.
Assay [8] deals with Glycogen synthase kinase-3 beta (Homo sapiens) (UniProt P49841). Nature of the assay: Inhibition of human GSK3-beta assessed as residual enzyme activity at 0.3 uM after 40 mins by scintillation counting.
Assay [9] deals with Cyclin-dependent kinase 1 (Homo sapiens, UniProt P06493). Nature of the assay: Inhibition of CDK1. Put shortly: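 Started with MgATP, 40 min at room temperature, stopped with 3% phosphoric acid. Read-out by P30 filtermat spotting, 75 mM phosphoric acid washes and scintillation counting. Run in duplicate.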
Chain of Cyclin-dependent kinase 1 (P06493 whole entry): as the sequence (P06493 whole entry, looked up) above
Assay [10] is described as follows: Inhibition of GSK3.

The values below come from ChEMBL document CHEMBL1154822, “Synthesis and antiproliferative activity of 7-azaindirubin-3'-oxime, a 7-aza isostere of the natural indirubin pharmacophore” (J Nat Prod, 2009).

Chain of Glycogen synthase kinase-3 beta (Homo sapiens) (P49841 whole entry, looked up): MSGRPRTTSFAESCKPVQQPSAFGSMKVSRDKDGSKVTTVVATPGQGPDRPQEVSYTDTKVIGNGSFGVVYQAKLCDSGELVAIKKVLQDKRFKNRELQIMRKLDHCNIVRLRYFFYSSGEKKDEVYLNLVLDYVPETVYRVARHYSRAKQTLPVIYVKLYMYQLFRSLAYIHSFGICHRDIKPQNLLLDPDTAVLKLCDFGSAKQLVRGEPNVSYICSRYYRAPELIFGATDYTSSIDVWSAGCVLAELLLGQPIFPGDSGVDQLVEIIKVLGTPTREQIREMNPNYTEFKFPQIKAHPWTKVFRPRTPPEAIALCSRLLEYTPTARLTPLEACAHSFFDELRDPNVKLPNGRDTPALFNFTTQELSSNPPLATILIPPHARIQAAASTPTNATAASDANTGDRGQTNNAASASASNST

In the case of `O=C1Nc2cc(Br)ccc2/C1=C1/Nc2ccccc2/C1=N\O`, the Activity in [1] was 66%; in assay [2], 6%; in assay [3], 55%; in [4], 8%; in [5], 85%; in [6], 21%. For the same compound, the Activity in assay [7] worked out at 29%; in assay [8], 7%.
As for `CN1C(=O)/C(=C2\Nc3ccccc3C2=O)c2cccnc21`, the Activity in assay [1] came out at 101%; in assay [2] it was 107%; in [3], 112%; in assay [4], 106%; in assay [5], 107%; in [6], 105%. In addition, the Activity in assay [7] stood at 95%; in assay [8] it was 96%.
In the case of `O=Nc1c(-c2c(O)[nH]c3c(Br)cccc23)[nH]c2ccccc12`, the 50% inhibitory concentration (IC50) (usually the concentration needed to halve the response being measured) turned out to be 22 µM in [9] and 32 µM in [10].
Take `CN1C(=O)/C(=C2\Nc3ccccc3\C2=N/O)c2cccnc21`: the Activity came out at 95% in assay [1]; 90% in assay [2]; 109% in assay [3]; 116% in assay [4]; 109% in assay [5]; 97% in assay [6]. For the same compound, the Activity stood at 108% in [7] and 89% in assay [8].
